Data from ChEMBL document CHEMBL1144682, “Glycosyl and polyalcoholic prodrugs of lonidamine” (Bioorg Med Chem Lett, 2008).
Converted amounts (≈) assume the structure as drawn. The source made the active and inactive calls. The calls are words filed in the database; no cut-off is given here.

Tests used:
[1] = Solubility in water; assay type: physicochemical; details: for solubility: water
[2] = Partition coefficient, log P of the compound; assay type: physicochemical; details: octanol/water
[3] = system: PC-3; test: Growth inhibition of human PC3 cells by SRB assay; assay type: functional
In short: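 Human PC-3 prostate cancer cells tested by sulforhodamine B assay following the NCI protocol. Concentrations went up to 100 μM, and GI50 was derived.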

[4] = Cell cycle arrest in human SKOV cells assessed as accumulation at G1 phase at 150 uM after 12 hrs by flow cytometry; assay type: functional, cell-based
In short: (§1)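 SK-OV ovarian carcinoma cells exposed for 12 h to drug at 50 or 150 μM with 0.01% DMSO present. Cells stained with propidium iodide and analysed by flow cytometry for G1, S and G2 distribution. Values are means ± SEM of three independent experiments.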

[5] = Stability in human plasma assessed as half life of hydrolysis; assay type: ADME, cell-free
In short: (§2)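 Enzymatic hydrolysis in 80% rat plasma or 80% human plasma at 37 °C. t1/2 taken from first-order kinetic plots. Values are means of three experiments with SEM.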

[6] = Cell cycle arrest in human SKOV cells assessed as decrease in S phase accumulation at 150 uM after 12 hrs by flow cytometry; assay type: functional, cell-based; in short: as §1
[7] = Chemical stability assessed as half life of hydrolysis at pH 1.3; assay type: physicochemical; details: buffer
In short: (§3)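 Non-enzymatic chemical hydrolysis of the prodrugs in buffer at pH 1.3 (simulated gastric conditions) and in phosphate buffer at pH 7.4, at 37 °C. Followed for up to 120 h. First-order kinetic plots gave Kobs and t1/2. Values are means of three experiments with SEM.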

[8] = Stability in rat plasma assessed as half life of hydrolysis; assay type: ADME, cell-free; in short: as §2
[9] = Cell cycle arrest in human SKOV cells assessed as decrease in S phase accumulation at 50 uM after 12 hrs by flow cytometry; assay type: functional, cell-based; in short: as §1
[10] = Cytotoxicity against human SKOV cells at 300 uM after 12 hrs; assay type: functional
In short: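 SK-OV ovarian carcinoma cells treated for 12 h at 50, 150 or 300 μM drug with 0.01% DMSO present. Cell viability read out as % inhibition.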

[11] = Chemical stability assessed as half life of hydrolysis at pH 7.4; assay type: physicochemical; details: buffer; in short: as §3

SMILES	logP [2]	solubility [1] [µg/mL]	half-life [5] [h]	half-life [7] [h]	half-life [8] [h]	half-life [11] [h]	further results
O=C(OC[C@@H](O)[C@H](O)COC(=O)c1nn(Cc2cc(Cl)cc(Cl)c2)c2ccccc12)c1nn(Cc2cc(Cl)cc(Cl)c2)c2ccccc12	–	–	–	–	–	–	Activity ([1]; buffer): Not Active
O=C(O)c1nn(Cc2ccc(Cl)cc2Cl)c2ccccc12 [LONIDAMINE]	1.3	17 (≈ 52.9 µM)	–	–	–	–	Activity [3]: inactive
O=C(OC[C@@H](O)[C@H](O)CO)c1nn(Cc2cc(Cl)cc(Cl)c2)c2ccccc12	3.04	1.2 (≈ 2.82 µM)	–	–	–	–	–
O=C(OC[C@H]1O[C@@H](O)[C@H](O)[C@H]1O)c1nn(Cc2cc(Cl)cc(Cl)c2)c2ccccc12	3.4	1.3 (≈ 2.87 µM)	–	–	–	–	–
O=C(OC[C@H]1OC(O)[C@H](O)[C@@H](O)[C@H]1O)c1nn(Cc2cc(Cl)cc(Cl)c2)c2ccccc12 (stereo not given in full)	2.54	84.3 (≈ 174 µM)	2.06	> 120	0.995	114	Activity [4]: Active; Activity [6]: Active; GI50 [3]: 3.16 µM; Activity [9]: Active; inhibition at 300 µM [10]: 60%
O=C(OCC(O)CO)c1nn(Cc2cc(Cl)cc(Cl)c2)c2ccccc12 (stereo not given)	3.96	0.51 (≈ 1.29 µM)	–	–	–	–	–
O=C(O[C@@H]([C@H](O)[C@H](O)CO)[C@H](O)CO)c1nn(Cc2cc(Cl)cc(Cl)c2)c2ccccc12	2.55	137 (≈ 283 µM)	6	> 120	2.17	80.7	GI50 [3]: 3.16 µM; inhibition at 300 µM [10]: 30%
O=C(O[C@@H]1[C@@H](O)[C@H](O)O[C@H](CO)[C@H]1O)c1nn(Cc2cc(Cl)cc(Cl)c2)c2ccccc12	2.19	118 (≈ 245 µM)	0.711	> 120	0.534	44.1	–
